High-throughput results: PubChem, several laboratories
An excerpt weighted towards active compounds, which were near 2.1% of everything screened.
zVAD death inh = blocks zVAD induced death of L929 cells; L929 zVAD necroptosis rescue, ATP luminescence, 24 h; with zVAD 60 µM; viability rescue, % at 10 µM; 220,000 tested, 0.38% active;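 active = activation, scaled between plate controls, above about 75%, limit read from the data; inactive = activation under that limit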;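 also: 0% = zVAD with DMSO and 100% = DMSO alone without zVAD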
STAT1 blocker = inhibitors of IFN-gamma induced STAT1 signaling. inhibition, % at 5.5 µM. AID 920. NIH 3T3 STAT1-luciferase reporter, luminescence. 200,000 tested, 0.35% active;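 active = inhibition above a set limit, the mean inhibition across all tested compounds plus 3 SD, cut at about 34% in these data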;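 also: 0% = IFN-gamma with DMSO and 100% = IFN-gamma with 300 µM nifuroxazide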
TNF death inh = TNF-alpha cell death inhibition in Jurkat FADD-/- cells | Jurkat FADD-/- TNF necroptosis rescue, ATP luminescence, 24 h; 0 = TNF only, 100 = no-TNF cells | activation (protection from cell death), % at 10 µM | 220,000 tested, 0.068% active;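 active = activation, meaning protection from cell death, of at least 50% relative to plate controls; inactive = activation below 50%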;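 also: necroptosis triggered by 40 ng/mL TNF-alpha added together with compound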
STAT3 blocker = reduces IL-6 driven STAT3 reporter signal | inhibition, % at 5.5 µM | AID 862 | U3A cells, IL-6 STAT3-luciferase reporter, luminescence; host cell line lacks STAT1 | 190,000 tested, 0.89% active;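 active = inhibition above the mean inhibition across all screened compounds plus 3 SD, cut at about 44% in these data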;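 also: 0% = DMSO only wells and 100% = 100 µM nifuroxazide control wells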
STAT3 activator = increases IL-6 driven STAT3 reporter signal. U3A cells, IL-6 STAT3-luciferase reporter, luminescence; 100% = signal with IL-6 EC80 alone. activation (% of control), % at 5.6 µM. 190,000 tested, 0.91% active. AID 871;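 active = activation above the screen-wide mean of compound activation plus 3 SD, cut at about 130% in these data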;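 also: 0% = background luminescence of wells with medium and substrate only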
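System – human U3A cells carrying STAT3-luciferase construct · Probe or stimulus – Interleukin-6, 33 ng/mL · Schedule – compound 1 h, then IL-6 6 h at 37 °C · Signal – luminescence from STAT3-driven luciferase reporter · Evaluation – percent of IL-6-only median luminescence · Benchmarks – IL-6-only high control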
* marks the source's active call; other numbers are inactive results; · = no result shown.

SMILES	zVAD death inh	STAT1 blocker	TNF death inh	STAT3 blocker	STAT3 activator
Cn1c(CSc2ncccn2)nnc1SCC(=O)N1CCCc2ccccc21	-1.0	8.4	0.3	17.9	89.9
COC(=O)c1cccc(NC(=S)NCCC2=CCCCC2)c1	-0.4	27.3	-9.7	52.9*	59.2
O=C(COc1ccc(Cl)cc1)Nc1cnn(Cc2c(Cl)cccc2Cl)c1	0.1	6.5	-1.0	13.5	95.8
Cc1cc(C(=O)CN2C(=O)c3ccccc3S2(=O)=O)c(C)n1CC1CCCO1 (centres undefined)	0.4	78.7*	1.2	112.1*	9.8
CC(=O)C1=C(C)OC(N)=C(C#N)C1c1cc2cc(C)c(C)cc2nc1Cl (centres undefined)	0.0	5.0	-4.3	-93.6	178.4*
CN1CCN(C(=O)c2ccc(CSc3ccc(Cl)cc3)cc2)CC1	-0.2	6.1	1.5	5.4	99.9
O=C(NNC(=S)Nc1cccc2ccccc12)c1cccc(Br)c1	0.0	0.5	-1.0	-10.3	108.7
O=C(/C=C\Nc1cccc(F)c1)c1ccc2c(c1)OCO2	-0.6	51.5*	-0.6	95.7*	21.1
Cc1ccc(-n2nc3cc(C)c(NC(=S)NC(=O)/C=C/c4ccco4)cc3n2)cc1	-0.5	-15.1	0.8	-4.3	104.3
COc1ccc(O)c(C(=O)CC(=O)c2ccccc2C)c1	-0.8	-50.2	-0.7	18.8	88.3
c1ccc(-c2cc3n(c2)CCc2ccccc2-3)cc1	0.9	-42.5	-4.8	-105.5	190.8*
CCc1cc2c(Sc3nc4ccccc4s3)ncnc2s1	-0.2	-46.3	-25.0	-79.8	177.7*
O=c1c2oc3ccccc3c2ncn1Cc1ccccc1F	2.2	-10.8	2.2	-0.5	106.7
O=C(Nc1ccccc1-c1nnn(CC(=O)N2CCOCC2)n1)c1ccc(F)cc1	10.8	-6.5	-0.1	10.9	95.2
Nc1nc2c(Cl)cc(Cl)cc2s1	59.9	-18.1	-1.4	14.3	92.8
O=C(/C=C/c1ccccc1)N/C(=C/c1ccccc1)C(=O)Nc1cccc(C(=O)O)c1	0.8	-0.2	0.7	-5.2	106.2
Cc1ccc(-c2cc(C(F)(F)F)c(C#N)c(SCC(=O)O)n2)cc1	-2.3	0.2	0.3	-38.8	135.2*
Cc1ccc2c(c1)c1ncnc(N3CCC4(CC3)OCCO4)c1n2C	0.7	-21.9	-2.9	-34.2	134.9*
COc1ccc(OC)c(NC(=O)Cn2c(CCC(=O)O)ccc2-c2ccccc2)c1	0.9	-5.3	1.3	-36.8	133.6*
Nc1ccc(Sc2cnn(-c3ccccc3)c(=O)c2Cl)cc1	-0.3	3.6	-3.7	-8.4	113.0
O=C(N/N=C/C(Br)=C/c1ccccc1)c1n[nH]c2c1CCC2	0.1	-50.1	-9.2	-35.0	137.5*
c1csc(CNc2ncnc3sccc23)c1	0.4	25.1	-8.5	66.1*	49.3
O=C(Nc1ccc(F)cc1)N1CCN(c2nc3ccccc3s2)CC1	0.1	7.3	-0.9	45.7*	62.8
COc1cc(CC(=O)NCCc2ccc(OCc3ccccc3)cc2)c([N+](=O)[O-])cc1OC	-0.9	-7.5	0.8	-7.2	106.2
O=c1cc(-c2ccccc2Cl)oc2cc(O)cc(O)c12	1.4	-1.9	0.5	2.3	95.7
SMILES	zVAD death inh	STAT1 blocker	TNF death inh	STAT3 blocker	STAT3 activator
COc1ccc2c(c1)[nH]c1c(N3CCN(Cc4ccc5c(c4)OCO5)CC3)ncnc12	3.0	32.4	-5.3	77.0*	39.7
Cc1nn(-c2cccc(C(F)(F)F)c2)c(Cl)c1/C=N/Nc1cccc(C(=O)O)c1	0.2	-6.3	1.7	17.6	85.1
COc1cccc(NC(=O)c2cc(-c3cccnc3)nc3c(Cl)cccc23)c1	83.8*	-6.5	-6.7	-17.4	118.2
Cn1nccc1C(=O)N1CCc2c([nH]c3ccccc23)C1c1ccc(F)cc1 (centres undefined)	0.6	-1.3	0.1	-8.2	109.0
Cc1c(C(=O)/C=C/c2cccs2)oc2ccc(F)cc12	2.2	1.8	0.7	-50.8	150.7*
Cc1cccn2cc(-c3c[nH]c4ccccc34)nc12	-0.5	-38.6	-2.6	-36.8	139.8*
COc1cc(NC(=O)c2cccs2)c(C(=O)OCC(=O)c2cc(C)n(-c3ccccc3)c2C)cc1OC	0.6	35.7*	0.9	69.7*	41.9
CCN(CC)CCCNC(=O)c1cc(-c2ccc(Cl)c(Cl)c2)on1	25.4	0.9	-5.9	15.1	95.3
Cc1ccc(C(=O)NNC(=S)Nc2cccc3ccccc23)s1	0.5	-9.1	-4.1	-42.9	134.4*
O=c1oc2ccccc2cc1-c1cn2ccccc2n1	29.4	81.4*	-7.9	95.6*	19.7
Cn1c(=O)c2c(nc(SCCN3CCOCC3)n2Cc2ccccc2Cl)n(C)c1=O	-0.5	-2.9	-0.3	6.3	98.8
CCOC(=O)Cc1ccc(NC(=O)c2ccccc2Br)cc1	2.5	2.0	-1.0	13.0	93.0
